Laboratory results from ChEMBL document CHEMBL3352073, “Synthesis of cyclic 1,9-acetal derivatives of forskolin and their bioactivity evaluation” (Eur J Med Chem, 2014).
Converted amounts (≈) assume the structure as drawn.

Experiments:
HEK293 = experiment: Cytotoxic activity against HEK293 cells after 24 hrs by MTT assay; format: cell-based; settings: Homo sapiens, HEK293, 24 h
In short: (§1)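 Cells were seeded at 1 × 10^6 to 1 × 10^5 cells/well in FBS-rich medium with antibiotics, and compounds were added after 24 h. MTT (5 mg/ml stock in PBS pH 7.4) was then added, with 4 h in the dark in an incubator. Dye was removed (except for suspension K562), formazan was dissolved in DMSO with 10 min shaking, and A570 was read. Percent cytotoxicity was calculated relative to untreated control absorbance.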

HeLa = experiment: Anticancer activity against human HeLa cells after 24 hrs by MTT assay; format: functional, cell-based; in short: as §1
[1] = Anticancer activity against human MDA-MB cells after 24 hrs by MTT assay; format: functional, cell-based
WRL68 = experiment: Anticancer activity against human WRL68 cells after 24 hrs by MTT assay; format: functional, cell-based; settings: WRL68, 24 h; in short: as §1
K562 = experiment: Anticancer activity against human K562 cells after 24 hrs by MTT assay; format: functional, cell-based; settings: K562, 24 h; in short: as §1
[2] = Inhibition of rat intestinal alpha-glucosidase using p-nitrophenyl-alpha-D-glucopyranoside substrate by spectrophotometry
In short: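 Crude enzyme was the centrifuged supernatant of sonicated rat intestinal acetone powder in normal saline (100:1 w/v). Samples from 5 mg/mL DMSO stocks were preincubated with enzyme for 5 min in 100 mM phosphate buffer pH 6.8. Then 5 mM p-nitrophenyl-α-D-glucopyranoside solution was added, and p-nitrophenol was read at 405 nm after 5 min. Substrate-free blanks and a DMSO control were included, in triplicate. IC50 was obtained by regression on mean inhibition.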

MCF7 = experiment: Anticancer activity against human MCF7 cells after 24 hrs by MTT assay; format: functional, cell-based; settings: MCF7, 24 h; in short: as §1
NRK = experiment: Cytotoxicty against rat NRK cells after 24 hrs by MTT assay; format: cell-based; in short: as §1
[3] = Anticancer activity against human SH-SY5Y cells after 24 hrs by MTT assay; format: functional, cell-based
A498 = experiment: Anticancer activity against human A498 cells after 24 hrs by MTT assay; format: functional, cell-based; settings: A498, 24 h; in short: as §1
[4] = Induction of hemolysis in human erythrocytes assessed as mean erythrocyte fragility by measuring level of hemolysis at 50% PBS at 100 ug/mL by spectrophotomtery based erythrocyte osmotic fragility assay; format: cell-based
In short: (§2)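 Heparinised human blood was incubated with compound at 37 °C for 60 min, then transferred to hypotonic PBS (0.1–0.85 %). After 30 min equilibration and centrifugation, supernatant A540 was read. Percent lysis is relative to a 100% haemolysis standard, and fragility curves give MEF50 as the haemolysis level at 50% PBS. DMSO 0.5% served as vehicle control.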

[5] = Induction of hemolysis in human erythrocytes assessed as mean erythrocyte fragility by measuring level of hemolysis at 50% PBS at 50 ug/mL by spectrophotomtery based erythrocyte osmotic fragility assay; format: cell-based; in short: as §2

Row | SMILES | IC50 (HEK293) [µg/mL] | IC50 (HeLa) [µg/mL] | IC50 [1] [µg/mL] | IC50 (WRL68) [µg/mL] | IC50 (K562) [µg/mL] | IC50 [2] [µg/mL] | IC50 (MCF7) [µg/mL] | IC50 (NRK) [µg/mL] | IC50 [3] [µg/mL] | IC50 (A498) [µg/mL] | Activity [4] | Activity [5]
1 | C=C[C@@]1(C)CC(=O)[C@@]23O[C@@H](c4ccccc4)O[C@H]4CCC(C)(C)[C@H]([C@H](O)[C@H](OC(C)=O)[C@@]2(C)O1)[C@]43C | > 100 | > 100 | > 100 | > 100 | > 100 | 2.81 (≈ 5.64 µM) | > 100 | > 100 | > 100 | > 100 |  | 
2 | C=C[C@@]1(C)CC(=O)[C@@]23O[C@@H](C)O[C@H]4CCC(C)(C)[C@H]([C@H](O)[C@H](OC(C)=O)[C@@]2(C)O1)[C@]43C | > 100 | > 100 | > 100 | > 100 | > 100 | 5.87 (≈ 13.4 µM) | > 100 | > 100 | > 100 | > 100 |  | 
3 | C=C[C@@]1(C)CC(=O)[C@@]23O[C@@H](c4ccc(Br)cc4)O[C@H]4CCC(C)(C)[C@H]([C@H](O)[C@H](OC(C)=O)[C@@]2(C)O1)[C@]43C | > 100 | 46.2 (≈ 79.9 µM) | > 100 | > 100 | > 100 | > 100 | > 100 | > 100 | > 100 | > 100 |  | 
4 | C=C[C@@]1(C)CC(=O)[C@@]23O[C@@H](c4ccc([N+](=O)[O-])cc4)O[C@H]4CCC(C)(C)[C@H]([C@H](O)[C@H](OC(C)=O)[C@@]2(C)O1)[C@]43C | > 100 | > 100 | > 100 | > 100 | > 100 | 0.76 (≈ 1.4 µM) | > 100 | > 100 | > 100 | > 100 |  | 
5 | C=C[C@@]1(C)CC(=O)[C@@]23O[C@@H](c4cccs4)O[C@H]4CCC(C)(C)[C@H]([C@H](O)[C@H](OC(C)=O)[C@@]2(C)O1)[C@]43C | 40.1 (≈ 79.6 µM) | 42 (≈ 83.2 µM) | > 100 | > 100 | > 100 | > 100 | > 100 | > 100 | > 100 | > 100 |  | 
6 | C=C[C@@]1(C)CC(=O)[C@@]23O[C@@H](c4ccco4)O[C@H]4CCC(C)(C)[C@H]([C@H](O)[C@H](OC(C)=O)[C@@]2(C)O1)[C@]43C | > 100 | > 100 | > 100 | > 100 | > 100 | 4.96 (≈ 10.2 µM) | > 100 | > 100 | > 100 | > 100 |  | 
7 | C=C[C@@]1(C)CC(=O)[C@@]23O[C@@H](/C=C/c4ccccc4)O[C@H]4CCC(C)(C)[C@H]([C@H](O)[C@H](OC(C)=O)[C@@]2(C)O1)[C@]43C | 38.5 (≈ 73.5 µM) | > 100 | > 100 | > 100 | > 100 | 0.74 (≈ 1.41 µM) | > 100 | > 100 | > 100 | > 100 |  | 
8 | C=C[C@@]1(C)CC(=O)[C@@]23O[C@@H](c4ccccc4)O[C@H]4CCC(C)(C)[C@H]([C@H](O)[C@H](O)[C@@]2(C)O1)[C@]43C | 1.17 (≈ 2.56 µM) | 3.89 (≈ 8.52 µM) | 20.8 (≈ 45.4 µM) | 9.79 (≈ 21.4 µM) | 1.26 (≈ 2.77 µM) | > 100 | > 100 | 23.7 (≈ 51.9 µM) | 21.6 (≈ 47.2 µM) | 20.4 (≈ 44.8 µM) | 0.69 | 0.67
9 | C=C[C@@]1(C)CC(=O)[C@@]23O[C@@H](C)O[C@H]4CCC(C)(C)[C@H]([C@H](O)[C@H](O)[C@@]2(C)O1)[C@]43C | 24.8 (≈ 63 µM) | 0.95 (≈ 2.41 µM) | 24.5 (≈ 62.1 µM) | 29.7 (≈ 75.4 µM) | 25.4 (≈ 64.3 µM) | 4.23 (≈ 10.7 µM) | 45.7 (≈ 116 µM) | 48 (≈ 122 µM) | 34.7 (≈ 87.9 µM) | 40.6 (≈ 103 µM) | 0.69 | 0.85
10 | C=C[C@@]1(C)CC(=O)[C@@]23O[C@@H](c4ccccc4)O[C@H]4CCC(C)(C)[C@H]([C@H](OC(C)=O)[C@H](O)[C@@]2(C)O1)[C@]43C | 14.3 (≈ 28.7 µM) | 9.22 (≈ 18.5 µM) | 1.28 (≈ 2.57 µM) | 16.6 (≈ 33.3 µM) | 1.26 (≈ 2.53 µM) | 4.14 (≈ 8.3 µM) | 1.15 (≈ 2.31 µM) | 20.1 (≈ 40.4 µM) | 16.6 (≈ 33.3 µM) | 16.7 (≈ 33.5 µM) | 0.57 | 0.53
11 | C=C[C@@]1(C)CC(=O)[C@@]23O[C@@H](C)O[C@H]4CCC(C)(C)[C@H]([C@H](OC(C)=O)[C@H](O)[C@@]2(C)O1)[C@]43C | > 100 | 17.4 (≈ 39.9 µM) | > 100 | > 100 | > 100 | 6.4 (≈ 14.7 µM) | 39.2 (≈ 89.9 µM) | > 100 | > 100 | 41.6 (≈ 95.3 µM) |  | 
12 | C[C@H]1O[C@H](O[C@H]2[C@H](O)[C@@H](O)[C@@H](O[C@H]3[C@H](O)[C@@H](O)C(O)O[C@@H]3CO)O[C@@H]2CO)[C@H](O)[C@@H](O)[C@@H]1N[C@H]1C=C(CO)[C@@H](O)[C@H](O)[C@H]1O (stereo partly specified) [ACARBOSE] |  |  |  |  |  | 0.45 (≈ 0.697 µM) |  |  |  |  |  | 
13 | COc1cc(/C=C/C(=O)CC(=O)/C=C/c2ccc(O)c(OC)c2)ccc1O [CURCUMIN] |  |  |  |  |  |  |  |  |  |  | 0.53 | 
14 | CC(=O)O[C@H]1C(=O)[C@@]2(C)[C@H]([C@H](OC(=O)c3ccccc3)[C@]3(O)C[C@H](OC(=O)[C@H](O)[C@@H](NC(=O)c4ccccc4)c4ccccc4)C(C)=C1C3(C)C)[C@]1(OC(C)=O)CO[C@@H]1C[C@@H]2O [PACLITAXEL] | 0.008 (≈ 0.00937 µM) |  | 0.026 (≈ 0.0304 µM) | 0.004 (≈ 0.00468 µM) | 0.018 (≈ 0.0211 µM) |  |  |  | 7.3 (≈ 8.55 µM) | 7.53 (≈ 8.82 µM) |  | 
15 | COc1cc([C@@H]2c3cc4c(cc3[C@H](O)[C@H]3COC(=O)[C@H]23)OCO4)cc(OC)c1OC [PODOFILOX] | 0.12 (≈ 0.29 µM) | 3.14 (≈ 7.58 µM) | 0.017 (≈ 0.041 µM) |  | 0.013 (≈ 0.0314 µM) |  |  |  | 1.05 (≈ 2.53 µM) | 0.034 (≈ 0.082 µM) | 0.69 | 
